Values joined by “and” are separate entries in the source; they are usually repeats but may differ in a detail not shown here. Equal entries are not always repeated. Where two headings read alike, the source gives them in different places. Peptide text beside a SMILES is read from it. * marks the point of attachment. Cbz = O=C(OCc1ccccc1)*
Key:
[1] = target: p97 ATPase (Mus musculus, UniProt Q01853); test: p97 ATPase assay; type: biochemical
[2] = tested on: Luc-ODC; test: Luc-ODC reporter degradation assay; type: cell-based, human; settings: for IC50: Homo sapiens, read-out: IC50 Luc-ODC
[3] = tested on: Ub^G76V-GFP; test: cells; type: cell-based, human; settings: for IC50: Homo sapiens, read-out: IC50 Ub^G76V-GFP
[4] = tested on: ODD-Luc; test: ODD-Luc reporter degradation assay; type: cell-based, human; settings: for IC50: Homo sapiens, read-out: IC50 ODD-Luc
[5] = tested on: Ub^G76V-GFP; test: Ub^G76V-GFP reporter accumulation assay; type: cell-based, human; settings: for Score in Ub^G76V-GFP accumulation screen: rescreen of 160 kinase inhibitors
In short: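 Dual-reporter HeLa cells expressing UbG76V-GFP were seeded at 5000 per well and grown 16 h. They were exposed to DMSO, MG132 or test compound in modified DMEM (no phenol red, folic acid, riboflavin or vitamin B12) for 2–3 h. Two GFP images per well (100-ms exposure) were taken by automated microscopy. Mean GFP intensity per cell area was averaged over about 500 cells, background-corrected using reporter-free cells, and normalized to DMSO-treated cells.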

[6] = target: C522A-p97 (Mus musculus, UniProt Q01853, C522A); test: In vitro ATPase assay of C522A-p97; type: biochemical; settings: compared with wild-type p97
Sequence of C522A-p97 (Q01853 whole entry C522A): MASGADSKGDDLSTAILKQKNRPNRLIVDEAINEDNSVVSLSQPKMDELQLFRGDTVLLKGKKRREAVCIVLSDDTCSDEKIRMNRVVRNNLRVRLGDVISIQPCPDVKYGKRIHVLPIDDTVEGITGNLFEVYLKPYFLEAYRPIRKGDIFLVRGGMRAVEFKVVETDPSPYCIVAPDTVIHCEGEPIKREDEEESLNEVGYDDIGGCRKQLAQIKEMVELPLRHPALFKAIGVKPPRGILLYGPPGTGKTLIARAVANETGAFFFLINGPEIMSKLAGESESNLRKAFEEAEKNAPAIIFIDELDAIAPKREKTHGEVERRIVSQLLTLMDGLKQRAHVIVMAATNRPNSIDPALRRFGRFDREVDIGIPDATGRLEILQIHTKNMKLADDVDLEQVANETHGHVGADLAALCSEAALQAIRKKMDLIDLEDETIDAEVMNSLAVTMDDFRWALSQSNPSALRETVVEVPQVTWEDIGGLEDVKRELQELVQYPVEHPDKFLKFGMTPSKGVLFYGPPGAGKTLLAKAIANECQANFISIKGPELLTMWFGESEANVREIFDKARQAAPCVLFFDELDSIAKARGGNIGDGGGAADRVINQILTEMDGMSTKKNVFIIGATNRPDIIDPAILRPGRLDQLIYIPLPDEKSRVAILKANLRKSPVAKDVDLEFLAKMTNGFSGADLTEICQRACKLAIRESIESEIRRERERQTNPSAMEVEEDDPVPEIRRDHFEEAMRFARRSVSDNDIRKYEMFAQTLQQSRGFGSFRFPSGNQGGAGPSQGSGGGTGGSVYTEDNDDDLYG
In short: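 The C522A p97 mutant was made by site-directed mutagenesis of the wild-type p97 plasmid. It was assayed for in vitro ATPase activity beside wild-type p97, and inhibition was read from titration curves of test compound.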

[7] = tested on: TCRα-GFP; test: ERAD reporter TCRα-GFP degradation in HEK293 cells; type: cell-based, human; settings: 5 or 10 μM, 2 h CHX chase
In short: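 HEK293 cells stably expressing the ERAD reporter TCRα-GFP were pretreated with MG132 and washed. They were then incubated with CHX plus test compound for 2 h before harvest, and reporter levels were assessed by immunoblotting.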

[8] = tested on: Luc-ODC; test: Luc-ODC reporter accumulation assay; type: cell-based, human; settings: 30 μM for 2.5 h, relative to DMSO
In short: (§1)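 HeLa cells stably expressing UbG76V-GFP were lentivirally transduced with ODD-Luc or Luc-ODC and kept under puromycin (2.5 μg/ml). Cells were seeded at 5000 per well and grown 16 h. They were treated 2–3 h in modified DMEM (no phenol red, folic acid, riboflavin or vitamin B12) containing DMSO, MG132 or test compound. d-Luciferin (1 mg/ml in PBS, stock) was added, followed by 5 min shaking at room temperature. Luminescence was read with […] integration and normalized to DMSO.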

[9] = tested on: ODD-Luc; test: ODD-Luc reporter accumulation assay; type: cell-based, human; settings: 7.5 μM for 2 h, relative to DMSO
In short: as §1

[10] = read-out: IC50 p97 ATPase, in vitro, WT p97, triplicate, ± S.D.
[11] = IC50 p97 ATPase, in vitro, WT p97, triplicate, ± S.D.

Sequence of p97 ATPase (Q01853 whole entry): as the sequence (Q01853 whole entry C522A) above, with A522C counted along it

CC[n+]1c(/C=C/N(C)c2ccccc2)n(-c2ccccc2)c2ccc(-c3nc4ccccc4s3)cc21 [Compound 1, Akt inhibitor IV]
IC50 [1, 10]: 12 ± 5 µM

O=c1[nH]c2ccccc2n1C1CCN(Cc2ccc(-c3nc4cc5[nH]cnc5cc4nc3-c3ccccc3)cc2)CC1 [Compound 2, Akt inhibitor VIII]
IC50 [1, 10]: 43 ± 4 µM

CCN(CC)CCCCN1c2ccccc2Oc2ccc(Cl)cc21 [Compound 3, Akt inhibitor X]
IC50 [2]: 11 ± 5 µM
IC50 [3]: 16 ± 9 µM
IC50 [1]: > 50 µM
IC50 [4]: 14 ± 11 µM
Score in Ub^G76V-GFP accumulation screen [5]: did not score as positives

O=C1c2ccccc2-c2nc3nnnn3nc21 [Compound 4, PDK1/Akt/Flt]
IC50 [1, 10]: > 50 µM

COc1ccc2c(c[n+](C)c3c4cc5c(cc4ccc23)OCO5)c1OC [Compound 5, Chelerythrine chloride]
IC50 [2]: 1.9 ± 0.7 µM
IC50 [3]: 2.2 ± 1 µM
IC50 [1, 11]: 24 ± 11 µM
IC50 [4]: 3.4 ± 0.2 µM

CO[C@H]1[C@@H](OC)C[C@H](C)[C@@H](OC)C2=CC(=O)C=C(NC(=O)/C(C)=C/C=C\[C@H](OC)[C@@H](OC(N)=O)/C(C)=C/[C@@H]1C)C2=O [Compound 6, Herbimycin A, Streptomyces sp.]
Effect on Luc-ODC degradation (in words) [2]: very little activity
IC50 [2]: > 30 µM
IC50 [3]: 2.8 ± 1.6 µM
IC50 [1, 11]: > 50 µM
IC50 [4]: 5 ± 2 µM

O=[N+]([O-])C=Cc1ccc2c(c1)OCO2 [Compound 7, 3,4-methylenedioxy-β-nitrostyrene]
Activity toward C522A-p97 ATPase (in words) [6]: poor activity
Effect on Luc-ODC degradation (in words) [2]: very little activity
IC50 [2]: > 30 µM
Degradation of TCRα-GFP [7]: potently blocked
Stabilization of Ub^G76V-GFP ([3]; 1.7 μM): 2 fold
Stabilization of Ub^G76V-GFP (in words) ([3]; 7.5 μM): almost complete stabilization
IC50 [3]: 1.6 ± 0.4 µM
IC50 for p97-dependent versus p97-independent reporters ([3]; fold lower, Ub^G76V-GFP vs ODD-Luc): 3.5 fold
IC50 [1, 11]: ≤ 10 µM and 1.7 µM
IC50 [4]: 5.9 ± 1.5 µM
Accumulation of Ub^G76V-GFP ([5]; 7.5 or 30 μM, 3 h): < 2 fold
Score in Ub^G76V-GFP accumulation screen [5]: did not score as positives

CN[C@@H]1C[C@H]2O[C@@](C)([C@@H]1OC)n1c3ccccc3c3c4c(c5c6ccccc6n2c5c31)C(=O)NC4 [Compound 8, Staurosporine, Streptomyces sp.]
IC50 [1, 10]: > 50 µM

Cc1ccc(S(=O)(=O)/C=C/C#N)cc1 [Compound 9, BAY 11-7082]
IC50 [1, 10]: 12 ± 1 µM

CCn1cnc2c(Nc3cccc(Cl)c3)nc(N[C@@H]3CCCC[C@@H]3N)nc21 [Compound 10, Cdk1 Inhibitor, CGP74514A]
IC50 [1, 10]: 17 ± 3 µM

Cc1ccc(NC2=CC(=O)c3sc(C)nc3C2=O)cc1 [Compound 11, Cdk4 inhibitor III]
IC50 [1, 10]: 13 ± 0.5 µM

O=C1c2ccccc2-[n+]2ccc3c([nH]c4ccccc43)c21 [Compound 12, Fascaplysin]
Effect on Luc-ODC degradation (in words) [2]: very little activity
IC50 [2]: > 30 µM
IC50 [3]: 0.9 ± 0.1 µM
IC50 [1, 11]: > 50 µM
IC50 [4]: 6.9 ± 1.9 µM

Cn1nc2c3c(cccc31)C(=O)c1ccccc1-2 [Compound 14, JNK inhibitor, negative control]
IC50 [1, 10]: > 50 µM

COC(=O)[C@@]1(O)C[C@H]2O[C@]1(C)n1c3ccccc3c3c4c(c5c6ccccc6n2c5c31)C(=O)NC4 [Compound 15, K-252a, Nocardiopsis sp.]
IC50 [1, 10]: 26 ± 2 µM

O=C1NC(=O)c2cc(Nc3ccc(F)cc3)c(Nc3ccc(F)cc3)cc21 [Compound 16, PKCbII/EGFR inhibitor]
IC50 [1, 10]: > 50 µM

N#Cc1cnc2cnc(NCc3cccnc3)cc2c1Nc1ccc(F)c(Cl)c1 [Compound 17, Tpl2 kinase inhibitor]
IC50 [1, 10]: > 50 µM

O=C(O)C=Cc1ccc2c(c1)OCO2 [Compound 18, 3,4-Methylenedioxycinnamic acid]
Effect on Ub^G76V-GFP degradation (in words) [3]: greatly diminished activity

CC(C)C[C@@H](C=O)NC(=O)[C@H](CC(C)C)NC(=O)[C@H](CC(C)C)NC(=O)OCc1ccccc1 [MG132] (Cbz-Leu-Leu-Leu-aldehyde)
IC50 with Luc-ODC reporter relative to Ub^G76V-GFP and ODD-Luc reporters ([2]; fold higher): ~3 fold
Luc-ODC reporter accumulation [8]: 1.6 fold
ODD-Luc reporter accumulation [9]: ~20 fold
Ub^G76V-GFP reporter accumulation ([5]; 7.5 μM for 2 h, relative to DMSO): ~20 fold

NS(=O)(=O)OC[C@@H]1C[C@@H](n2ccc3c(N[C@H]4CCc5ccccc54)ncnc32)C[C@@H]1O [MLN4924]
Effect on Luc-ODC degradation (in words) [2]: had no effect
Effect on Ub^G76V-GFP degradation (in words) [3]: had no effect
Effect on ODD-Luc degradation (in words) [4]: strong stabilization
